{"source": "ChEMBL document CHEMBL1126723", "about": "“Inhibition and inactivation of presynaptic cholinergic markers using redox-reactive choline analogs” (J Med Chem, 1993)", "key": {"[1]": {"biological_target": "T1, Sodium-dependent serotonin transporter (Rattus norvegicus, UniProt P31652)", "assay": "Inhibition of high affinity 5-HT uptake at concentration of 1 uM", "type": "functional"}, "[2]": {"biological_target": "T2, Sodium-dependent dopamine transporter (Rattus norvegicus, UniProt P23977)", "assay": "Inhibition constant of high-affinity dopamine uptake", "procedure,_shortened": "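Crude synaptosomes from adult male Long-Evans rat forebrain (Gray–Whittaker method) were incubated with [3H]dopamine (0.72 Ci/mmol) for 3 min at 30 °C alongside 0 °C blanks, with inhibitor at 5–10 concentrations between 10 µM and 10 mM. Uptake was stopped on ice and pellets were washed in KRB. IC50 came from regression or Hill plots, and Ki from Cheng–Prusoff using dopamine Km 1.4 µM.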"}, "[3]": {"biological_target": "T1, Sodium-dependent serotonin transporter", "assay": "Inhibition constant of high-affinity 5-HT uptake", "procedure,_shortened": "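Rat forebrain crude synaptosomes took up [3H]serotonin (0.727 Ci/mmol) for 3 min at 30 °C, with and without inhibitor, as for the choline assay. IC50 came from nonlinear regression or Hill plots over 5–10 inhibitor concentrations. Ki was derived with Cheng-Prusoff, using the serotonin transport Km measured over 10 nM to […] substrate.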"}, "[4]": {"biological_target": "T2, Sodium-dependent dopamine transporter", "assay": "(§1) Inhibition of high affinity dopamine uptake at concentration of 1 uM", "type": "functional"}, "Rattus norvegicus [5]": {"species_on_record": "Rattus norvegicus", "assay": "Michaelis-Menten constant was reported for high affinity transport of choline", "type": "functional", "procedure,_shortened": "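Rat forebrain crude synaptosome aliquots (0.27–0.3 mg protein) were equilibrated at 30 °C. [3H]choline was added at 10 nM to 10 μM and uptake run 3 min, within the linear range. Parallel 0 °C incubations corrected for nonspecific binding and diffusion. Reactions were stopped by ice cooling, centrifuged at 800g, and the pellets washed with ice-cold KRB.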"}, "Rattus norvegicus [6]": {"species_on_record": "Rattus norvegicus", "assay": "as §1", "type": "functional"}, "[7]": {"substrate": "C[N+](C)(C)CC(O)c1ccc(O)c(O)c1"}, "[8]": {"substrate": "C[N+](C)(C)CC(O)c1ccc(O)c(O)c1", "remark": "listed apart in the source"}, "[9]": {"substrate": "C[N+](C)(C)CC(O)c1ccc(O)c(O)c1", "remark": "listed apart in the source"}, "[10]": {"substrate": "C[N+](C)(C)CC(O)c1ccc(O)c(O)c1", "remark": "listed apart in the source"}, "[11]": {"substrate": "C[N+](C)(C)CC(O)c1ccc(O)c(O)c1", "remark": "listed apart in the source"}, "[12]": {"substrate": "C[N+](C)(C)CC(O)c1ccc(O)c(O)c1", "remark": "listed apart in the source"}}}
{"molecule": "C[N+](C)(C)CC(O)c1ccc(O)c(O)c1", "note": "(centres undefined) [CATECHOLINE]", "values": [{"measurement": "IC50", "setting": "[1]", "value": 3.6, "unit": "mM"}, {"measurement": "Ki", "setting": "[2]", "value": 530, "unit": "µM"}, {"measurement": "Ki", "setting": "[3]", "value": 390, "unit": "µM"}, {"measurement": "IC50", "setting": "[4]", "value": 949, "unit": "µM"}]}
{"molecule": "C[N+](C)(C)c1cccc(O)c1O", "values": [{"measurement": "IC50", "setting": "[1]", "value": 0.213, "unit": "mM"}, {"measurement": "Km", "setting": "Rattus norvegicus [5]", "value": 1000, "unit": "µM"}, {"measurement": "Ki", "setting": "[3]", "value": 90, "unit": "µM"}, {"measurement": "IC50", "setting": "Rattus norvegicus [6]", "value": 196, "unit": "µM"}]}
{"molecule": "Sodium- and chloride-dependent creatine transporter 1 (Rattus norvegicus), P28570 (protein) MAKKSAENGIYSVSGDEKKGPLIVSGPDGAPSKGDGPAGLGAPSSRLAVPPRETWTRQMDFIMSCVGFAVGLGNVWRFPYLCYKNGGGVFLIPYVLIALVGGIPIFFLEISLGQFMKAGSINVWNICPLFKGLGYASMVIVFYCNTYYIMVLAWGFYYLVKSFTTTLPWATCGHTWNTPDCVEIFRHEDCANASLANLTCDQLADRRSPVIEFWENKVLRLSTGLEVPGALNWEVTLCLLACWVLVYFCVWKGVKSTGKIVYFTATFPYVVLVVLLVRGVLLPGALDGIIYYLKPDWSKLGSPQVWIDAGTQIFFSYAIGLGALTALGSYNRFNNNCYKDAIILALINSGTSFFAGFVVFSILGFMATEQGVHISKVAESGPGLAFIAYPRAVTLMPVAPLWAALFFFMLLLLGLDSQFVGVEGFITGLLDLLPASYYFRFQREISVALCCALCFVIDLSMVTDGGMYVFQLFDYYSASGTTLLWQAFWECVVVAWVYGADRFMDDIACMIGYRPCPWMKWCWSFFTPLVCMGIFIFNVVYYKPLVYNNTYVYPWWGEAMGWAFALSSMLCVPLHLLGCLLRAKGTMAERWQHLTQPIWGLHHLEYRAQDADVRGLTTLTPVSESSKVVVVESVM", "values": [{"measurement": "Km", "setting": "[7]", "value": 2040, "unit": "µM"}, {"measurement": "Vmax (pM min-1 mg-1)", "setting": "[8]", "value": 22}]}
{"molecule": "Sodium-dependent dopamine transporter (Rattus norvegicus), P23977 (protein) MSKSKCSVGPMSSVVAPAKESNAVGPREVELILVKEQNGVQLTNSTLINPPQTPVEAQERETWSKKIDFLLSVIGFAVDLANVWRFPYLCYKNGGGAFLVPYLLFMVIAGMPLFYMELALGQFNREGAAGVWKICPVLKGVGFTVILISFYVGFFYNVIIAWALHYFFSSFTMDLPWIHCNNTWNSPNCSDAHASNSSDGLGLNDTFGTTPAAEYFERGVLHLHQSRGIDDLGPPRWQLTACLVLVIVLLYFSLWKGVKTSGKVVWITATMPYVVLTALLLRGVTLPGAMDGIRAYLSVDFYRLCEASVWIDAATQVCFSLGVGFGVLIAFSSYNKFTNNCYRDAIITTSINSLTSFSSGFVVFSFLGYMAQKHNVPIRDVATDGPGLIFIIYPEAIATLPLSSAWAAVFFLMLLTLGIDSAMGGMESVITGLVDEFQLLHRHRELFTLGIVLATFLLSLFCVTNGGIYVFTLLDHFAAGTSILFGVLIEAIGVAWFYGVQQFSDDIKQMTGQRPNLYWRLCWKLVSPCFLLYVVVVSIVTFRPPHYGAYIFPDWANALGWIIATSSMAMVPIYATYKFCSLPGSFREKLAYAITPEKDHQLVDRGEVRQFTLRHWLLL", "values": [{"measurement": "Km", "setting": "[9]", "value": 1400, "unit": "µM"}, {"measurement": "Vmax (pM min-1 mg-1)", "setting": "[10]", "value": 53}]}
{"molecule": "Sodium-dependent serotonin transporter (Rattus norvegicus), P31652 (protein) METTPLNSQKVLSECKDREDCQENGVLQKGVPTTADRAEPSQISNGYSAVPSTSAGDEASHSIPAATTTLVAEIRQGERETWGKKMDFLLSVIGYAVDLGNIWRFPYICYQNGGGAFLLPYTIMAIFGGIPLFYMELALGQYHRNGCISIWRKICPIFKGIGYAICIIAFYIASYYNTIIAWALYYLISSLTDRLPWTSCTNSWNTGNCTNYFAQDNITWTLHSTSPAEEFYLRHVLQIHQSKGLQDLGTISWQLTLCIVLIFTVIYFSIWKGVKTSGKVVWVTATFPYIVLSVLLVRGATLPGAWRGVVFYLKPNWQKLLETGVWVDAAAQIFFSLGPGFGVLLAFASYNKFNNNCYQDALVTSVVNCMTSFVSGFVIFTVLGYMAEMRNEDVSEVAKDAGPSLLFITYAEAIANMPASTFFAIIFFLMLITLGLDSTFAGLEGVITAVLDEFPHIWAKRREWFVLIVVITCVLGSLLTLTSGGAYVVTLLEEYATGPAVLTVALIEAVAVSWFYGITQFCSDVKEMLGFSPGWFWRICWVAISPLFLLFIICSFLMSPPQLRLFQYNYPHWSIVLGYCIGMSSVICIPTYIIYRLISTPGTLKERIIKSITPETPTEIPCGDIRMNAV", "values": [{"measurement": "Km", "setting": "[11]", "value": 150, "unit": "µM"}, {"measurement": "Vmax (pM min-1 mg-1)", "setting": "[12]", "value": 23}]}
